Measurements pooled from the literature.
Each line is one published result; the experiments were not run side by side.

| Structure (SMILES) | test | system | setting | logP |
| --- | --- | --- | --- | --- |
| CC(=O)N1N=C(c2cccc(O)c2)CC1c1ccc(Cl)cc1 (stereo not shown) | potentiometric |  |  | 2.98 |
| CC1=NN(CNc2ccc(C(=O)O)cc2)C(=O)C1=NNn1c(-c2ccccc2)nc2ccccc2c1=O |  |  |  | 4.15 |
| CCCCC1=NC2(CCCC2)C(=O)N1Cc1ccc(-c2ccccc2S(=O)(=O)Nc2noc(C)c2C)c(COCC)c1 |  |  |  | 4.26 |
| C=C(C)[C@@H]1CCC(C)=C[C@H]1c1c(O)cc(CCCCC)cc1O |  |  |  | 7.11 |
| CC1=NN(CNc2c(O)c(S(=O)(=O)O)cc3ccccc23)C(=O)C1=NNn1c(-c2ccccc2)nc2ccccc2c1=O |  |  |  | 5.01 |
| C=C[C@H]1C[N@]2CC[C@H]1C[C@@H]2C(O)c1ccnc2ccc(OC)cc12 (stereo partly shown) |  | water |  | 3.17 |
| CS(=O)(=O)N1CCN(Cc2cc3nc(-c4cccc5[nH]ncc45)nc(N4CCOCC4)c3s2)CC1 |  |  |  | 3.22 |
| O=C(O)CCCNC(=O)c1ccc(O)c2ncccc12 |  |  |  | 0.71 |
| CC1=NN(CNC(=O)c2ccccn2)C(=O)C1=NNn1c(-c2ccccc2)nc2ccccc2c1=O |  |  |  | 3.26 |
| Nc1nc(-c2ccccc2)nc2[nH]nc(Nc3ccc(C(F)(F)F)cc3)c12 |  |  |  | 2.85 |
| CC1=NN(CNC(=O)c2ccccc2)C(=O)C1=NNn1c(-c2ccccc2)nc2ccccc2c1=O |  |  |  | 4.09 |
| O=c1[nH]cc(F)c(=O)[nH]1 | shake flask | water | 24 h | -0.46 |
| N#Cc1[nH]nnc1-c1csc(-c2ccc(Cl)cc2)n1 | potentiometric |  |  | 4.5 |
| CC1=NN(CNc2ccc(Cl)cc2)C(=O)C1=NNn1c(-c2ccccc2)nc2ccccc2c1=O |  |  |  | 5.1 |
| N#Cc1[nH]nnc1-c1cccc(OCc2cc(C(F)(F)F)ccc2C(F)(F)F)c1 | potentiometric |  |  | 5.5 |
| CNCc1cc(-c2ccccc2F)n(S(=O)(=O)c2cccnc2)c1 |  |  |  | 2.74 |
